We go through 96 compounds from ChEMBL document CHEMBL4513216, “Probing the Open Global Health Chemical Diversity Library for Multistage-Active Starting Points for Next-Generation Antimalarials” (ACS Infect Dis, 2020).

A short description of this series: Toxicity liver stage against HepG2, at 10uM. It counts as cell-based. Also on record: test concentration 10 uM, cell line HepG2-A16-CD81EGFP. The note with it: human, HepG2-A16-CD81EGFP cells; read-out: INHIBITION
The method, boiled down: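 Uninfected HepG2-A16-CD81EGFP cells, 3 × 10^3 per well, 1536-well, plated on prespotted compound at 10 μM final, parasite-free screening media added to match infected plates; puromycin 10 μM positive, DMSO 0.5% negative; run in parallel with 48 h PbLuc assay at 37 °C, 5% CO2; viability by CellTiter-Glo luminescence, normalized to controls.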
As for `Cn1c(=O)c2c(c3ccccc31)OC(C)(C)CC2`, the cytotoxicity at 10 µM turned out to be 17.8%.
In the case of `Cn1nnc(NCc2ccccc2OCc2ccc(Cl)cc2)n1` it was 2.71%.
As for `COc1ccc(CN2CCCCCC2c2cccs2)c(O)c1` (stereo unspecified), the cytotoxicity at 10 µM was determined as 3.6%.
For `Cn1ccnc1SC1CCc2ccccc2NC1=O` (stereo unspecified), the cytotoxicity at 10 µM is -8.75%.
With `Cc1ccc(C(=O)Nc2nnc(C3CC3)s2)c(-n2cnnn2)c1C`, the cytotoxicity at 10 µM is 12.3%.
Regarding `CN(C)CC1CSCCCN1C(=O)c1cccc(C(F)(F)F)c1` (stereo unspecified), the cytotoxicity at 10 µM is -5.03%.
Consider `O=C(NCCn1nc(-n2cncn2)ccc1=O)c1ccccc1Br`, for which the cytotoxicity at 10 µM was -2.02%.
Consider `CC(=O)N1Cc2nccn2CC(CNC(=O)c2cnccn2)C1` (stereo unspecified), for which the cytotoxicity at 10 µM is -144%.
In the case of `CCS(=O)(=O)N1CCCC2(CCCN2C(=O)c2cscn2)C1` (stereo unspecified) it was 8.25%; in that of `Cn1ccnc1C(=O)NCc1cc(=O)n2c(n1)CN(CC1CC1)CCC2`, 13.8%.
As for `O=C(c1ccsc1)N1CCc2onc(CN3CCOCC3)c2C1`, the figure is 5.07%; as for `CCOCC(=O)N1CC[C@H]2OCC[C@@H](c3nnc(C)o3)[C@H]2C1`, 12%; as for `COCCn1ccc(=O)c(OCC(=O)Nc2cccc(C(C)=O)c2)c1C`, 4.31%.
For `COc1cc(C2CC(=O)Oc3cc(C)[nH]c(=O)c32)ccc1OC(F)F` (stereo unspecified), the cytotoxicity at 10 µM is 7.34%.
As for `CNc1nc2c(s1)C(c1c(F)cccc1Cl)CC(=O)N2` (stereo unspecified), the figure is -14.7%; as for `CC(C)NC(=O)C1CN(C(N)=O)Cc2ccnn2C1` (stereo unspecified), -8.68%.
In the case of `CC(C)N1CCN(C(=O)c2[nH]nnc2Nc2ccccc2F)CC1` it was 6.36%.
`CCc1cc(=O)n(CC(=O)N2CCCC2)c(-c2ccccc2)n1`: the cytotoxicity at 10 µM was determined as 7.25%.
In the case of `CCn1cc(-c2nn3c(C(F)(F)F)nnc3s2)c(C)n1`, the cytotoxicity at 10 µM worked out at 13.5%.
In the case of `CC(CNC(=O)c1cc(C2CC2)nc2c1cnn2C)Cn1cccn1` (stereo unspecified) it was 3.49%.
As to `COc1ccc(CCc2nnc(NC(=O)C3CC34CCC4)s2)cc1OC` (stereo unspecified), the cytotoxicity at 10 µM was -0.095%.
As for `Cc1nn(C)c(C)c1-c1ccc(=O)n(C(C)C(=O)NC(C)(C)C)n1` (stereo unspecified), the figure is 5.75%.
In the case of `O=C(O)c1ccc(=O)n(CC(c2ccc(Cl)cc2)N2CCOCC2)c1` (stereo unspecified), the cytotoxicity at 10 µM was determined as 2.91%.
As for `Cc1ncc(CNC(=O)CCc2c(C)noc2C)c(C2CCCN2C)n1` (stereo unspecified), the cytotoxicity at 10 µM is -8.86%.
In the case of `CC(C)OCCS(=O)(=O)N1CCN(Cc2cccn2C)CC1` it was -17.3%.
In the case of `O=C(NCc1ccnc(OCC(F)(F)F)c1)NCC1COCCO1` (stereo unspecified) it was 1.81%; in that of `Cc1nccc(CNC(=O)NC(c2ncc(C)s2)C2CC2)n1` (stereo unspecified), -0.898%.
Consider `CCOCCN1CCN(c2ncccc2C#N)CC1CC` (stereo unspecified), for which the cytotoxicity at 10 µM came to 5.94%.
`O=C(NCC1CCS(=O)(=O)C1)N(Cc1ccccn1)C1CC1` (stereo unspecified): the cytotoxicity at 10 µM was -129%.
In the case of `CC(=O)N1CCC(NC(=O)Cc2nc3nc(C)cc(C)n3n2)CC1` it was 8.52%.
Take `O=C(Nc1ccccn1)c1ccc(F)c(S(=O)(=O)NC2CC2)c1`: the cytotoxicity at 10 µM came out at 4.37%.
Take `CN(C)C1Cc2ccccc2N(S(=O)(=O)c2cccc(C#N)c2)C1` (stereo unspecified): the cytotoxicity at 10 µM is 9.89%.
`CCNC(=O)Cc1ccc(NC(=O)NC(CC)c2ccncc2)cc1` (stereo unspecified): the cytotoxicity at 10 µM was -3%.
In the case of `O=C(c1cc(Cl)c2c(c1)OCO2)N1CCN(c2cnccn2)CC1` it was 6.76%.
In the case of `Cc1ccccc1C(=O)NCC(O)c1ccc(F)c(F)c1` (stereo unspecified) it was -10.1%; in that of `Cc1ccccc1-c1cc(NC(=O)NC2CC2)n(CCO)n1`, 8.09%; in that of `CCN(CC)c1ccc(NS(=O)(=O)c2cnn(CC)c2)cn1`, 3.07%.
For the compound `CC(NC(=O)Nc1nnc(-c2ccccn2)s1)C(=O)OC(C)(C)C` (stereo unspecified), the cytotoxicity at 10 µM was -6.87%.
For `Cc1nnc2ccc(NCC3(N4CCCCC4)CCOCC3)nn12`, the cytotoxicity at 10 µM was -3.59%.
As for `Cc1ccc(-c2ncc(CN3CCOC(c4ccco4)C3)s2)o1` (stereo unspecified), the figure is 4.37%; as for `CN(C)CC(NC(=O)c1ccn(C)c(=O)c1)c1ccccc1` (stereo unspecified), -5.85%.
`CSc1ccc(NC(=O)COCc2ccccc2)nc1`: the cytotoxicity at 10 µM was determined as 7.01%.
As for `CN(C)C(=O)CN1CCN(c2cc(N3CCCC3CO)ncn2)CC1` (stereo unspecified), the figure is -1.49%; as for `CS(=O)(=O)NCCc1cccc2cccnc12`, 18.3%.
In the case of `CS(=O)(=O)N1CCN(C(=O)c2[nH]c3ccc(Cl)cc3c2Cl)CC1` it was 24.6%; in that of `O=C(NCCc1nncn1C1CC1)c1cnn(Cc2ccccc2)c1`, -2.36%.
In the case of `CC(C)c1ocnc1C(=O)N1CCC(=O)Nc2cccnc21` it was 1.15%.
For `CC(C)(C)CNC(=O)CNC(=O)C1CC1`, the cytotoxicity at 10 µM was -1.15%.
In the case of `Cc1cc(C)c(CNC(=O)NCc2nnc3n2CCCCC3)c(=O)[nH]1` it was -1.34%; in that of `Cc1noc(CNc2ccccc2N2CCCCC2)n1`, -25.4%.
Take `COC(=O)c1cccc(S(=O)(=O)NC(=O)c2ccccc2F)c1`: the cytotoxicity at 10 µM stood at 5.79%.
In the case of `CCCn1c(O)nnc1SCC1OCCc2ccccc21` (stereo unspecified), the cytotoxicity at 10 µM is 4.32%.
In the case of `CC(C)CC(C(=O)N1CCCSCC1)N1CCCCC1=O` (stereo unspecified) it was -11%; in that of `NC(=O)C1CCN(Cc2cccc(NC(=O)c3ccsc3)c2)CC1`, 18.7%.
In the case of `CCS(=O)(=O)N1CCc2c(cccc2NC(=O)NCCOC)C1` it was 2.17%; in that of `Cn1cnc(-c2nc(C(=O)NCC3CCCO3)c3ccccn23)c1` (stereo unspecified), -109%; in that of `Cc1cccc(C(=O)N2CC[C@@H]3CN(c4ncccn4)CCO[C@@H]3C2)c1`, -71.6%.
In the case of `CCN1C(=O)[C@]2(CC[C@@H]3CN(S(=O)(=O)CC(C)C)C[C@@H]32)N=C1C` it was -78.2%.
Turning to `Cn1cc(C[C@H]2[C@@H](O)CCN2C(=O)c2ccc[nH]2)cn1`, the cytotoxicity at 10 µM is -71.2%.
As for `CCc1ccc(CN(C)c2ccc(-c3nc(COC)no3)cn2)nc1`, the cytotoxicity at 10 µM is -2.68%.
Take `Cc1n[nH]c(SCC(=O)N[C@@H](C)C(N)=O)n1`: the cytotoxicity at 10 µM came to 8.07%.
In the case of `O=C(CC1COCCN1)N1CCC(N2CCc3ccccc3C2)CC1` (stereo unspecified) it was -176%; in that of `CN(C)c1nc2c(c(=O)[nH]1)CCN(C(=O)c1ccc(=O)[nH]c1)C2`, 10.2%; in that of `Cc1nnc(CN(CCc2ccccc2)C2CCN(C)CC2)s1`, 0.219%.
As for `CCc1nn(C)c(Cl)c1CN1CCC(c2cc(O)nc(C)n2)CC1`, the figure is -9.74%; as for `CCn1nc(C)c(C(=O)N2C[C@@H](CN(C)C)[C@@H](CO)C2)c1C`, 0.44%.
In the case of `C=C(C)COc1cccc(CN(CC)Cc2noc(C)n2)c1` it was -12%; in that of `COc1cccc2c1OCC(CNC(=O)Cn1ccnc1C)C2` (stereo unspecified), -150%; in that of `COc1ccc(-c2cccc(-c3ccn(CC4COCCO4)n3)c2)nn1` (stereo unspecified), -7.78%.
Take `CC[C@H]1COCCN1C(=O)c1ccc(OC)c(N2CCOCC2)c1`: the cytotoxicity at 10 µM stood at 3.89%.
For `OCCN(Cc1ccccc1)Cc1ccsc1`, the cytotoxicity at 10 µM came out at 4.7%.
With `CCCn1c(C)c(CC(=O)NC(C)(C)CO)c2c1CC(C)(C)CC2=O`, the cytotoxicity at 10 µM is -8.97%.
As to `CCc1nc(C)c(CN2CCN(c3ncnc4c(C)csc34)CC2)[nH]1`, the cytotoxicity at 10 µM stood at 17.6%.
In the case of `Cc1cccc(C(C(=O)N2CC(c3ccccn3)C2)N(C)C)c1` (stereo unspecified) it was -13.1%.
In the case of `Cc1cncc(C(=O)N2CCCC(O)(CN3CCCC3)C2)c1` (stereo unspecified) it was 10.1%.
Regarding `COc1cc2cc(C(=O)NC(C)C(=O)O)n(C)c2c(OC)c1OC` (stereo unspecified), the cytotoxicity at 10 µM is -162%.
As for `CC(C)n1cnnc1CN(C)C(=O)C1CCCN(CC(N)=O)C1` (stereo unspecified), the figure is 1.05%; as for `CC(C)NC(=O)[C@@H]1C[C@H](N)CN1C(=O)c1cc2c([nH]c1=O)CCCC2`, 10.5%; as for `COc1ccc2c(c1)OCC(CNC(=O)c1ccncc1)C2` (stereo unspecified), -8.63%.
Take `CS(=O)(=O)N1CCCC(C(=O)Nc2cnn(COCC(F)(F)F)c2)C1` (stereo unspecified): the cytotoxicity at 10 µM is -11.5%.
As for `CNc1cc(C2CCCN2C(=O)c2ccc3oc(=O)n(C)c3c2)ccn1` (stereo unspecified), the figure is 1.68%.
For the compound `Cc1cncc(C2CCCN(C(=O)c3cccn3C)C2)n1` (stereo unspecified), the cytotoxicity at 10 µM was 2.14%.
On to `Fc1ccc(-c2nc(CNCCn3cccn3)cs2)cc1`, for which the cytotoxicity at 10 µM is -11.2%.
In the case of `CC(C)c1ccc(OCCC(=O)N2CCCC(C(N)=O)C2)cc1` (stereo unspecified) it was -11.7%.
Take `Cc1cccc(C(=O)NC(C)CN2CCCC2=O)n1` (stereo unspecified): the cytotoxicity at 10 µM was -9.51%.
Turning to `Cc1cnc(CN2CCCC2c2noc(C)n2)cn1` (stereo unspecified), the cytotoxicity at 10 µM was 3.78%.
Consider `CCC(CC)NC(=O)Cn1nc(C)nc1-c1ccccc1`, for which the cytotoxicity at 10 µM was -7.22%.
As for `Cc1cc(C(=O)N2CCCC(n3cncn3)C2)c(C)n1C1CC1` (stereo unspecified), the figure is -3.32%.
In the case of `CCn1c(C)nnc1CN(C)C1CCN(CCc2ccncc2)C1` (stereo unspecified) it was 3.97%.
`CN1CCc2c(C#N)c(NCCCN3CCOCC3)n3cnnc3c2C1`: the cytotoxicity at 10 µM was -7.14%.
In the case of `CC(C)CCN1CCC2(CCCN(c3nncs3)C2)C1` (stereo unspecified) it was -139%; in that of `O=C(c1ccno1)N1CC[C@@H]2O[C@H](COCCN3CCCC3)CC[C@@H]21`, -79.1%; in that of `O=C(N1CCCC1)N1CC[C@H]2OCC[C@@]2(COc2ncccc2F)C1`, -151%.
As for `Cc1nc(N2CCCC2)nc2c1CCN(Cc1ccsc1)CC2`, the figure is -106%; as for `CN(C)[C@@H]1CCN(C(=O)CC2CC2)[C@H]1Cc1cnn(C)c1`, -67.3%.
Take `CC(=Cc1ccccc1)CNCc1cccc(C(N)=O)c1`: the cytotoxicity at 10 µM came out at 6.03%.
